The record followed here is ChEMBL document CHEMBL2424614, “A novel p-terphenyl derivative inducing cell-cycle arrest and apoptosis in MDA-MB-435 cells through topoisomerase inhibition” (Eur J Med Chem, 2013).

Structures are written as SMILES. Active and inactive are the calls of the source. No cut-off for these calls is given here.

The target of assay [1] is DNA topoisomerase 2-alpha (Homo sapiens) (UniProt P11388). The experiment in a line: Inhibition of recombinant human DNA topoisomerase 2-alpha assessed as supression of kDNA decatenation at 100 uM after 30 mins by agarose gel electrophoresis. In short, it runs like this: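 ATP-dependent decatenation assay: 0.20 µg kDNA with 2 units Topo IIα at 37 °C for 30 min, 20 µL. Buffer: 50 mM Tris pH 8.0, KCl, 10 mM MgCl₂, 0.5 mM ATP, 0.5 mM DTT, 30 µg/mL BSA. Stopped with 10% SDS. Agarose gel scored for kDNA versus released minicircles.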
DNA topoisomerase 2-alpha (Homo sapiens), sequence (P11388 whole entry): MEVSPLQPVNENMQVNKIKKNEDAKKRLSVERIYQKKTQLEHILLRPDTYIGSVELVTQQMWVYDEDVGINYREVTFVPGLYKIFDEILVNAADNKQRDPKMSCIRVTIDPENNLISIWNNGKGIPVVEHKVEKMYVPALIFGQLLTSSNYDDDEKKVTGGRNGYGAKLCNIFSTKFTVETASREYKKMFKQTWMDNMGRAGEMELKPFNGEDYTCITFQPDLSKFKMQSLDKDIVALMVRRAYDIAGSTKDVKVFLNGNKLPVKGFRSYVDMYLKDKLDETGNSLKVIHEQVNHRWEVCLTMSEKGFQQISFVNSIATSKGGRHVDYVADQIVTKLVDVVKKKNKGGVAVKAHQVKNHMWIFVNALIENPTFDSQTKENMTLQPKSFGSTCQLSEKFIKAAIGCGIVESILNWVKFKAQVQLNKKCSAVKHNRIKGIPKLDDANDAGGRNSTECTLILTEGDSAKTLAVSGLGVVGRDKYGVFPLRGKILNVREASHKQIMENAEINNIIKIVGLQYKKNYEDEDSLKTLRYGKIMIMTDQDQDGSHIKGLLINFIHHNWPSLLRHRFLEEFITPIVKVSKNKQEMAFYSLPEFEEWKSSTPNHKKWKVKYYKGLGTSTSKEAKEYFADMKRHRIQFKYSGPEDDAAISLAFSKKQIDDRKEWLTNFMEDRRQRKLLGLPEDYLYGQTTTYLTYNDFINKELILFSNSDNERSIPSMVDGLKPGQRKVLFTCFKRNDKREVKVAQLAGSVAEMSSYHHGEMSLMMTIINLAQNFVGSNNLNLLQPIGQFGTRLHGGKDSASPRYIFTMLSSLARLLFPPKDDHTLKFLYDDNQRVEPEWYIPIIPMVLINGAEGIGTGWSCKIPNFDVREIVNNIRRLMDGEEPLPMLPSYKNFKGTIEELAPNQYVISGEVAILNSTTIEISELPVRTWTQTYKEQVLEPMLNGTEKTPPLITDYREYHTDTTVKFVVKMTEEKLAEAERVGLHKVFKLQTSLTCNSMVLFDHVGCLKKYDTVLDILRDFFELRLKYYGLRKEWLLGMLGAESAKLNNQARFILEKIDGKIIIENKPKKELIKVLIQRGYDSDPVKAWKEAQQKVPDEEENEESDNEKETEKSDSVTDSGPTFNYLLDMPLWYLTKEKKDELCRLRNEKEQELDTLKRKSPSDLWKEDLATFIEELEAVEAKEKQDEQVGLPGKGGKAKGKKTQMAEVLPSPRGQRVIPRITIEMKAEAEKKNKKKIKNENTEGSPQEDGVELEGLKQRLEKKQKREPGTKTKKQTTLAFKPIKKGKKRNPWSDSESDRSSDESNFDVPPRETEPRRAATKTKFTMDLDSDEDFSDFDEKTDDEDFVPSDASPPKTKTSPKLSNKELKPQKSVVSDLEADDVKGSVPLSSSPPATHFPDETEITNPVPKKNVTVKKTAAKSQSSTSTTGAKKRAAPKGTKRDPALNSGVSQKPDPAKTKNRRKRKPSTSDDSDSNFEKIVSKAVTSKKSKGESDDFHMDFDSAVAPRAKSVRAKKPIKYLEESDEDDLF

The subject of assay [2] is MDA-MB-435. The experiment in a line: Cytotoxicity against human MDA-MB-435 cells assessed as growth inhibition after 72 hrs by MTT assay. The class given is functional, cell-based. In a few lines:
(§1)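 MTT assay: cells treated in triplicate with a range of concentrations for 72 h at 37 °C, 5% CO2. Medium replaced, MTT (5 mg/mL) added for 4 h, then SDS/isobutanol/HCl solubiliser overnight. Absorbance read at 590 nm. Inhibition calculated against control and blank wells; IC50 is concentration giving 50% growth inhibition; three independent experiments.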

In another assay the test system is A549. The experiment in a line: Cytotoxicity against human A549 cells assessed as growth inhibition after 72 hrs by MTT assay. The class given is functional, cell-based. In short, it runs like this: as §1
(In general: Tetrazolium assays rely on reduction of a dye to a coloured formazan, in cell work by metabolically active cells.)

Another assay has as its system LNCaP. The experiment in a line: Cytotoxicity against human LNCAP cells assessed as growth inhibition after 72 hrs by MTT assay. The class given is functional, cell-based. In a few lines: as §1
A further assay is filed under the species Bos taurus. The experiment in a line: Inhibition of calf thymus DNA topoisomerase 1-mediated relaxation of supercoiled pBR322 DNA at 100 uM after 30 mins by Agarose gel electrophoresis. In short, it runs like this: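 Relaxation assay with 0.5 µg supercoiled pBR322 and 1 unit calf thymus Topo I, 20 µL. Buffer: 10 mM Tris–HCl pH 7.9, 150 mM NaCl, 0.1% BSA, 1 mM spermidine, 5% glycerol. Incubated 37 °C for 30 min; stopped with sarcosyl stop solution. 1% agarose gel, 5 V/cm, 2 h, TAE; ethidium bromide stain (0.5 µg/mL), UV. DMSO stocks. At least duplicate.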

Assay [3] relates to MDA-MB-435. The experiment in a line: Induction of DNA damage in human MDA-MB-435 cells assessed as phosphorylation of p53 at Ser15 at 10 uM after 12 hrs by Western blotting analysis. The class given is functional, cell-based. In a few lines:
(§2)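 Treated MDA-MB-435 cells lysed in ice-cold Tris-HCl pH 7.4 buffer with Triton, phosphatase and protease inhibitors. Lysates clarified, boiled in SDS loading buffer, run on 8-12% SDS-PAGE and blotted. Membranes blocked in 5% skim milk, probed with primary antibodies, then peroxidase secondaries with ECL detection. β-actin as loading control.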
For orientation: In western blotting, separated proteins are transferred to a membrane and probed.

The test system of assay [4] is MDA-MB-435. The experiment in a line: Induction of DNA damage in human MDA-MB-435 cells assessed as phosphorylation of H2AX at Ser139 at 10 uM after 12 hrs by Western blotting analysis. The class given is functional, cell-based. In a few lines:
as §2

The subject of assay [5] is MDA-MB-435. The experiment in a line: Induction of DNA damage in human MDA-MB-435 cells assessed as phosphorylation of ATM at Ser1981 at 10 uM after 12 hrs by Western blotting analysis. The class given is functional, cell-based. In a few lines: as §2
Assay [6] relates to Calf thymus DNA. The experiment in a line: Induction of DNA intercalation activity of calf thymus DNA topoisomerase 1 assessed as unwinding of pBR322 DNA at 2 ug/ml after 30 mins by Agarose gel electrophoresis. The class given is nucleic-acid assay. The following applies: Bos taurus. In short, it runs like this: (§3)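 Relaxed pBR322 made by treating supercoiled plasmid with excess Topo I (10 units), then proteinase K digestion at 37 °C, phenol-chloroform extraction and ethanol precipitation. Relaxed DNA incubated with compound at 37 °C for 30 min; stopped with gel loading buffer. Run on 1% agarose, TAE, 5 V/cm for 2 h; stained with ethidium bromide 0.5 µg/mL, viewed under UV.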

Assay [7] deals with DNA topoisomerase 2-alpha (Homo sapiens) (UniProt P11388). The experiment in a line: Inhibition of recombinant human DNA topoisomerase 2-alpha-mediated relaxation of supercoiled pBR322 DNA at 100 uM after 30 mins by Agarose gel electrophoresis. In short, it runs like this: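 Relaxation assay with 0.5 µg supercoiled pBR322 and 1 unit recombinant human Topo IIα, 20 µL. Incubated 30 min at 30 °C; stopped with 7 mM EDTA. 1% agarose gel, 5 V/cm, 2 h, TAE; ethidium bromide stain, UV. DMSO stocks. At least duplicate.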

The test system of assay [8] is Calf thymus DNA. The experiment in a line: Induction of DNA intercalation activity of calf thymus DNA topoisomerase 1 assessed as unwinding of pBR322 DNA at 100 uM after 30 mins by Agarose gel electrophoresis. Particulars: Bos taurus. The class given is nucleic-acid assay. In a few lines:
as §3

Assay [9] relates to MDA-MB-435. The experiment in a line: Cytotoxicity against human MDA-MB-435 cells assessed as growth inhibition at 100 uM after 72 hrs by MTT assay.
In assay [10] the test system is Calf thymus DNA. The experiment in a line: Induction of DNA intercalation activity of calf thymus DNA topoisomerase 1 assessed as unwinding of pBR322 DNA at 10 ug/ml after 30 mins by Agarose gel electrophoresis. The class given is nucleic-acid assay. Particulars: Bos taurus. In short, it runs like this:
as §3

Take `Oc1ccc(-c2cc(O)c(-c3ccc(O)c(O)c3)c(O)c2)cc1`: the inhibition entry (in [1]; in the assay listed under Bos taurus) was “Active” in each case. The “growth inhibition (GI)” value in the assay on MDA-MB-435 [2], in the assay on A549 and in the assay with LNCaP was “Active” each time.

In the case of `COc1cc([C@@H]2c3cc4c(cc3[C@@H](O[C@@H]3O[C@@H]5CO[C@@H](C)O[C@H]5[C@H](O)[C@H]3O)[C@H]3COC(=O)[C@H]23)OCO4)cc(OC)c1O`, the result in the assay with MDA-MB-435 [3], in the assay with MDA-MB-435 [4] and in the assay on MDA-MB-435 [5] was Active.

Regarding `CC[n+]1c(-c2ccccc2)c2cc(N)ccc2c2ccc(N)cc21`, the result in the assay on Calf thymus DNA [6] was Active.

On to `COc1ccc(-c2ccc(-c3ccc(O)cc3)c(OC)c2OC)cc1OC`, for which the inhibition result (in assay [1]; in the assay listed under Bos taurus; in assay [7]) was “inactive” in each case.

In the case of `Oc1ccc(-c2ccc(-c3ccc(O)c(O)c3)c(O)c2)cc1`, the inhibition result in assay [1] was “Active”. For the same compound, the “growth inhibition (GI)” value in the assay with MDA-MB-435 [2], in the assay with A549 and with LNCaP was “Active” throughout. Besides, in the assay listed under Bos taurus, the inhibition result was “inactive”.

With `CC[C@@]1(O)C(=O)OCc2c1cc1n(c2=O)Cc2cc3c(O)cccc3nc2-1`, the result in the assay on Calf thymus DNA [8] was inactive. The inhibition entry in the assay listed under Bos taurus is “Active”.

For the compound `COc1ccc(-c2ccc(-c3ccc(OC)c(OC)c3)c(OC)c2)cc1`, the inhibition entry (in assay [1]; in the assay filed under Bos taurus; in assay [7]) was “inactive” throughout. The result in the assay on MDA-MB-435 [9] was inactive.

As for `Oc1ccc(-c2ccc(-c3ccc(O)c(O)c3)c(O)c2O)cc1`, the inhibition result in [1] is “Active”. For the same compound, the “growth inhibition (GI)” value with MDA-MB-435 [2], in the assay on A549 and in the assay with LNCaP was “Active” each time. In the assay listed under Bos taurus, the inhibition result was “inactive”.

In the case of `COc1ccc(-c2cc(OC)c(-c3ccc(OC)c(OC)c3)c(OC)c2)cc1`, the inhibition result (in assay [1]; in the assay listed under Bos taurus; in assay [7]) was “inactive” throughout. Also, in the assay with MDA-MB-435 [9], the result was inactive.

As for `CC[N+](C)(CC)CCC[n+]1c(-c2ccccc2)c2cc(N)ccc2c2ccc(N)cc21`, the result in the assay with Calf thymus DNA [10] was Active.

Regarding `COc1ccc(-c2ccc(-c3ccc(O)cc3)cc2)cc1OC`, the inhibition result (in [1]; in the assay listed under Bos taurus; in assay [7]) was “inactive” in each case.
